Laboratory results taken from ChEMBL document CHEMBL1153576, “Novel ureas and thioureas of 15-membered azalides with antibacterial activity against key respiratory pathogens” (Eur J Med Chem, 2009).
In brackets after ≈: the same amount, converted by molar mass.

Columns and labels:
[1] = system: Streptococcus pyogenes; assay: Antibacterial activity against erythromycin-susceptible Streptococcus pyogenes after 16 to 22 hrs by broth microdilution method; assay type: functional
Procedure, shortened: (§1)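 Streptococci tested by CLSI broth microdilution in Mueller–Hinton broth with 5% horse serum, using two-fold serial dilutions. Compounds were dissolved in DMF at 5 mg/ml (stock). Inoculum was a turbidity-adjusted direct colony suspension giving about 5 × 10⁴ CFU/well. Trays were held at 35 °C for 16–22 h. MIC is the lowest concentration completely inhibiting growth (99%).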

[2] = system: Streptococcus pyogenes; assay: Antibacterial activity against efflux-mediated macrolide-resistance Streptococcus pyogenes after 16 to 22 hrs by broth microdilution method; assay type: functional
Procedure, shortened: (§2)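 Two-fold serial dilutions in microdilution trays, following the CLSI dilution standard for aerobic bacteria. Medium was Mueller–Hinton broth with 5% horse serum for streptococci. Stocks were made at 5 mg/ml in DMF. Inoculum came from a direct colony suspension adjusted by turbidity to about 5 × 10⁴ CFU/well final. Incubation was at 35 °C for 16–22 h. MIC is the lowest concentration completely inhibiting growth (99% inhibition).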

[3] = system: Streptococcus pneumoniae; assay: Antibacterial activity against erythromycin-susceptible Streptococcus pneumoniae after 16 to 22 hrs by broth microdilution method; assay type: functional; procedure, shortened: as §1
[4] = Chemical stability in 0.01 M artificial gastric juice assessed as half life at 37 degC; assay type: physicochemical
Procedure, shortened: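 Acid degradation followed as pseudo-first-order kinetics. Rate constants came from an exponential fit of reactant concentration versus time, and t1/2 was calculated from k.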

[5] = system: Streptococcus pyogenes; assay: Antibacterial activity against inducible macrolide-lincosamide-streptogramin-resistant Streptococcus pyogenes 16 to 22 hrs by broth microdilution method; assay type: functional; procedure, shortened: as §2
[6] = system: Staphylococcus aureus; assay: Antibacterial activity against Staphylococcus aureus ATCC 29213 after 16 to 22 hrs by broth microdilution method; assay type: functional
Procedure, shortened: (§3)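 Broth microdilution per the CLSI approved standard (sixth edition), using two-fold serial dilutions of compound in Mueller–Hinton broth. Stocks at 5 mg/ml in DMF. Inoculum came from a direct colony suspension adjusted by turbidity to about 5 × 10⁴ CFU/well final. Trays were incubated at 35 °C for 16–22 h. MIC is the lowest concentration completely inhibiting growth (99% inhibition).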

[7] = system: Streptococcus pneumoniae; assay: Antibacterial activity against constitutive macrolide-lincosamide-streptogramin-resistant Streptococcus pneumoniae after 16 to 22 hrs by broth microdilution method; assay type: functional; procedure, shortened: as §2
[8] = system: Streptococcus pneumoniae; assay: Antibacterial activity against efflux-mediated macrolide-resistant Streptococcus pneumoniae after 16 to 22 hrs by broth microdilution method; assay type: functional; procedure, shortened: as §2
[9] = system: Enterococcus faecalis; assay: Antibacterial activity against Enterococcus faecalis ATCC 29212 after 16 to 22 hrs by broth dilution method; assay type: functional; procedure, shortened: as §3
[10] = system: Escherichia coli; assay: Antibacterial activity against Escherichia coli ATCC 25922 after 16 to 22 hrs by broth dilution method; assay type: functional; procedure, shortened: as §3
[11] = system: Haemophilus influenzae; assay: Antibacterial activity against Haemophilus influenzae ATCC 49247 after 16 to 22 hrs by broth dilution method; assay type: functional
Procedure, shortened: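 Microdilution trays following the CLSI standard, with two-fold serial dilutions in supplemented broth suited to H. influenzae. DMF stocks at 5 mg/ml. Inoculum prepared from a turbidity-adjusted direct colony suspension to about 5 × 10⁴ CFU/well final. Incubated at 35 °C for 16–22 h. MIC is the lowest concentration giving complete (99%) growth inhibition.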

[12] = system: Moraxella catarrhalis; assay: Antibacterial activity against Moraxella catarrhalis ATCC 23246 after 16 to 22 hrs by broth dilution method; assay type: functional; procedure, shortened: as §3

Row | Compound | MIC [1] | MIC [2] | MIC [3] | half-life [4] | MIC [5] | MIC [6] | MIC [7] | MIC [8] | MIC [9] | MIC [10] | MIC [11] | MIC [12]
1 | CC[C@H]1OC(=O)[C@H](C)[C@@H](O[C@H]2C[C@@](C)(OC)[C@@H](O)[C@H](C)O2)[C@H](C)[C@@H](O[C@@H]2O[C@H](C)C[C@H](N(C)C)[C@H]2O)[C@](C)(O)C[C@@H](C)CN(CCCNC(=O)Nc2cccc3ccccc23)[C@H](C)[C@@H](O)[C@]1(C)O | ≤ 0.125 µg/mL | 4 µg/mL (≈ 4.16 µM) | ≤ 0.125 µg/mL | 1.98 h | 2 µg/mL (≈ 2.08 µM) | 0.5 µg/mL (≈ 0.52 µM) | > 64 µg/mL | 4 µg/mL (≈ 4.16 µM) | 4 µg/mL (≈ 4.16 µM) | 8 µg/mL (≈ 8.32 µM) | 1 µg/mL (≈ 1.04 µM) | 0.5 µg/mL (≈ 0.52 µM)
2 | CC[C@H]1OC(=O)[C@H](C)[C@@H](O[C@H]2C[C@@](C)(OC)[C@@H](O)[C@H](C)O2)[C@H](C)[C@@H](O[C@@H]2O[C@H](C)C[C@H](N(C)C)[C@H]2O)[C@](C)(O)C[C@@H](C)CN(CCCNC(=S)NCCCc2ccccc2)[C@H](C)[C@@H](O)[C@]1(C)O | ≤ 0.125 µg/mL | 4 µg/mL (≈ 4.13 µM) | ≤ 0.125 µg/mL | – | 4 µg/mL (≈ 4.13 µM) | 0.5 µg/mL (≈ 0.516 µM) | > 64 µg/mL | 8 µg/mL (≈ 8.25 µM) | 16 µg/mL (≈ 16.5 µM) | 16 µg/mL (≈ 16.5 µM) | 2 µg/mL (≈ 2.06 µM) | 1 µg/mL (≈ 1.03 µM)
3 | CC[C@H]1OC(=O)[C@H](C)[C@@H](O[C@H]2C[C@@](C)(OC)[C@@H](O)[C@H](C)O2)[C@H](C)[C@@H](O[C@@H]2O[C@H](C)C[C@H](N(C)C)[C@H]2O)[C@](C)(O)C[C@@H](C)CN(CCCNC(=O)Nc2ccccc2)[C@H](C)[C@@H](O)[C@]1(C)O | ≤ 0.125 µg/mL | 16 µg/mL (≈ 17.6 µM) | ≤ 0.125 µg/mL | – | 4 µg/mL (≈ 4.39 µM) | 0.25 µg/mL (≈ 0.274 µM) | > 64 µg/mL | 16 µg/mL (≈ 17.6 µM) | 16 µg/mL (≈ 17.6 µM) | 8 µg/mL (≈ 8.78 µM) | 8 µg/mL (≈ 8.78 µM) | 2 µg/mL (≈ 2.19 µM)
4 | CC[C@H]1OC(=O)[C@H](C)[C@@H](O[C@H]2C[C@@](C)(OC)[C@@H](O)[C@H](C)O2)[C@H](C)[C@@H](O[C@@H]2O[C@H](C)C[C@H](N(C)C)[C@H]2O)[C@](C)(O)C[C@@H](C)CN(CCCN(CCC#N)C(=O)Nc2cccc3ccccc23)[C@H](C)[C@@H](O)[C@]1(C)O | ≤ 0.125 µg/mL | 8 µg/mL (≈ 7.89 µM) | ≤ 0.125 µg/mL | 1.8 h | 8 µg/mL (≈ 7.89 µM) | 1 µg/mL (≈ 0.986 µM) | 64 µg/mL (≈ 63.1 µM) | 16 µg/mL (≈ 15.8 µM) | 16 µg/mL (≈ 15.8 µM) | 8 µg/mL (≈ 7.89 µM) | 4 µg/mL (≈ 3.94 µM) | 0.5 µg/mL (≈ 0.493 µM)
5 | CC[C@H]1OC(=O)[C@H](C)[C@@H](O[C@H]2C[C@@](C)(OC)[C@@H](O)[C@H](C)O2)[C@H](C)[C@@H](O[C@@H]2O[C@H](C)C[C@H](N(C)C)[C@H]2O)[C@](C)(O)C[C@@H](C)CN(CCCN(CCC#N)C(=O)NC(C)C)[C@H](C)[C@@H](O)[C@]1(C)O | ≤ 0.125 µg/mL | 32 µg/mL (≈ 34.4 µM) | ≤ 0.125 µg/mL | – | 32 µg/mL (≈ 34.4 µM) | 4 µg/mL (≈ 4.3 µM) | > 64 µg/mL | 32 µg/mL (≈ 34.4 µM) | 64 µg/mL (≈ 68.8 µM) | 16 µg/mL (≈ 17.2 µM) | 4 µg/mL (≈ 4.3 µM) | 0.5 µg/mL (≈ 0.537 µM)
6 | CC[C@H]1OC(=O)[C@H](C)[C@@H](O[C@H]2C[C@@](C)(OC)[C@@H](O)[C@H](C)O2)[C@H](C)[C@@H](O[C@@H]2O[C@H](C)C[C@H](N(C)C)[C@H]2O)[C@](C)(O)C[C@@H](C)CN(CCCN(CCC#N)C(=S)NCCCc2ccccc2)[C@H](C)[C@@H](O)[C@]1(C)O | ≤ 0.125 µg/mL | 16 µg/mL (≈ 15.6 µM) | ≤ 0.125 µg/mL | – | 8 µg/mL (≈ 7.82 µM) | 1 µg/mL (≈ 0.978 µM) | 32 µg/mL (≈ 31.3 µM) | 32 µg/mL (≈ 31.3 µM) | 16 µg/mL (≈ 15.6 µM) | 16 µg/mL (≈ 15.6 µM) | 4 µg/mL (≈ 3.91 µM) | 4 µg/mL (≈ 3.91 µM)
